Measured values taken from ChEMBL document CHEMBL5247635 (Eur J Med Chem, 2022).

Tests used:
[1] = Cytotoxicity against human HepG2 cells assessed as reduction in cell proliferation treated for 24 hrs by crystal violet staining based analysis; format: toxicity
Trypanothione reductase [2] = molecular target: Trypanothione reductase (Trypanosoma congolense, UniProt P13110); assay: Inhibition of HIS-tagged recombinant Trypanosoma congolense TryR oxidoreductase activity expressed in Escherichia coli in the presence of NADPH by spectrophotometry based DTNB-coupled assay
Trypanothione reductase (Trypanosoma congolense, UniProt P13110), sequence (P13110 whole entry): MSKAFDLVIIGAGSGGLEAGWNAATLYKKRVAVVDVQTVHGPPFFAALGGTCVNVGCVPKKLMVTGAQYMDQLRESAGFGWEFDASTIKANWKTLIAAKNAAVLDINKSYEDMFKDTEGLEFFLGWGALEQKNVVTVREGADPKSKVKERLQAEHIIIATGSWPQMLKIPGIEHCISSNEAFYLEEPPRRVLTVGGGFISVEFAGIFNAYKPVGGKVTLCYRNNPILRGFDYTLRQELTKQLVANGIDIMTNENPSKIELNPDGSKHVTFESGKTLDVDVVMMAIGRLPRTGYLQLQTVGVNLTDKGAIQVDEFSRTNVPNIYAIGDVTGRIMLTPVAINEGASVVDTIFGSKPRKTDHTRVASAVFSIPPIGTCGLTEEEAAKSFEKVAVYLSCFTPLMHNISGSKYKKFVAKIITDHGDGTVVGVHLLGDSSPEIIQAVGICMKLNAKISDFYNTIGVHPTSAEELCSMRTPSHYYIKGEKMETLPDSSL
Outline: (§1)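 HIS-tagged TryR from each species was expressed in E. coli. Activity was read by DTNB-coupled assay at 26 °C in 40 mM HEPES pH 7.5, 1 mM EDTA, 30 µM NADP+, 25 µM DTNB, 150 µM NADPH, 1.75% DMSO. Conditions were 50 µM TS2 and 0.5 nM enzyme; reaction started with NADPH + TS2. TNB absorbance at 412 nm. Three independent experiments.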

Trypanothione reductase [3] = molecular target: Trypanothione reductase (Trypanosoma brucei brucei, UniProt P39051); assay: Inhibition of HIS-tagged recombinant Trypanosoma brucei TryR oxidoreductase activity expressed in Escherichia coli in the presence of NADPH by spectrophotometry based DTNB-coupled assay; outline: as §1
Trypanothione reductase (Trypanosoma brucei brucei, UniProt P39051), sequence (P39051 whole entry): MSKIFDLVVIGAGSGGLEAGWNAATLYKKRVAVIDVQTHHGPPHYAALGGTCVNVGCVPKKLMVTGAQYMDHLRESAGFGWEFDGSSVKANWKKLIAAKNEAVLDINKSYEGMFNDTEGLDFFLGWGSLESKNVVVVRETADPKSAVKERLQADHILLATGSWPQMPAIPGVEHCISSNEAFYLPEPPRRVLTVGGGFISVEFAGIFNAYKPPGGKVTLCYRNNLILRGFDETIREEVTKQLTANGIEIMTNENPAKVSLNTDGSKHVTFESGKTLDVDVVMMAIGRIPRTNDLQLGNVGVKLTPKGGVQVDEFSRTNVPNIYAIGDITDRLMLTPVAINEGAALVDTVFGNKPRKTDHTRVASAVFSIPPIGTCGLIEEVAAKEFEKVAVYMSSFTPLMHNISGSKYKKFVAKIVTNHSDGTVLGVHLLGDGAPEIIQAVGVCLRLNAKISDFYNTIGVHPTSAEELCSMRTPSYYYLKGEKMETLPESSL

Trypanothione reductase [4] = molecular target: Trypanothione reductase (Trypanosoma cruzi, UniProt P28593); assay: Inhibition of HIS-tagged recombinant Trypanosoma cruzi TryR oxidoreductase activity expressed in Escherichia coli in the presence of NADPH by spectrophotometry based DTNB-coupled assay; outline: as §1
Trypanothione reductase (Trypanosoma cruzi, UniProt P28593), sequence (P28593 whole entry): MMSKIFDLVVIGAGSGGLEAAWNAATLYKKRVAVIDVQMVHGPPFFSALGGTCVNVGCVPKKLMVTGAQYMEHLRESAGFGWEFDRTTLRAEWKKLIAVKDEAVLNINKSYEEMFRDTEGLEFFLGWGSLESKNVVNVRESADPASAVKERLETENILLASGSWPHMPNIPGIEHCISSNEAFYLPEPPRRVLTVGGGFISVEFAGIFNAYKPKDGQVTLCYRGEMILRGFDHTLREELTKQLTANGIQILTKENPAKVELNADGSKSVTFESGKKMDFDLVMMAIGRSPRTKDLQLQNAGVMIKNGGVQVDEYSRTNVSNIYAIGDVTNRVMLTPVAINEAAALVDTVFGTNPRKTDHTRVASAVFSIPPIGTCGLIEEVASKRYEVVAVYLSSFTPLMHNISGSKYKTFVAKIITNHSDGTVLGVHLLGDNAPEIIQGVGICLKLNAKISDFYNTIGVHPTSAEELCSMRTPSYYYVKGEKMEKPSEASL

[5] = Cytotoxicity against human HepG2 cells assessed as reduction in cell proliferation measured after 72 hrs by crystal violet staining based analysis; format: toxicity
[6] = Selectivity index, ratio of CC50 for human HepG2 cells to EC50 for GFP-expressing Leishmania infantum intracellular amastigotes infected in human THP-1 derived macrophage cells; format: toxicity, cell-based; details: read-out: Ratio CC50/EC50
[7] = Selectivity index, ratio of CC50 for human HepG2 cells to EC50 for Leishmania infantum MCAN/ES/89/IPZ229/1/89 axenic amastigotes; format: toxicity; details: read-out: Ratio CC50/EC50
Trypanothione reductase [8] = molecular target: T1, Trypanothione reductase (Leishmania infantum, UniProt A4HSF7); assay: Disruption of HIS-FLAG-tagged recombinant Leishmania infantum TryR dimerization expressed in Escherichia coli Rossetta BL21 (DE3) cells incubated for 16 hrs by ELISA analysis
T1 sequence (A4HSF7 whole entry): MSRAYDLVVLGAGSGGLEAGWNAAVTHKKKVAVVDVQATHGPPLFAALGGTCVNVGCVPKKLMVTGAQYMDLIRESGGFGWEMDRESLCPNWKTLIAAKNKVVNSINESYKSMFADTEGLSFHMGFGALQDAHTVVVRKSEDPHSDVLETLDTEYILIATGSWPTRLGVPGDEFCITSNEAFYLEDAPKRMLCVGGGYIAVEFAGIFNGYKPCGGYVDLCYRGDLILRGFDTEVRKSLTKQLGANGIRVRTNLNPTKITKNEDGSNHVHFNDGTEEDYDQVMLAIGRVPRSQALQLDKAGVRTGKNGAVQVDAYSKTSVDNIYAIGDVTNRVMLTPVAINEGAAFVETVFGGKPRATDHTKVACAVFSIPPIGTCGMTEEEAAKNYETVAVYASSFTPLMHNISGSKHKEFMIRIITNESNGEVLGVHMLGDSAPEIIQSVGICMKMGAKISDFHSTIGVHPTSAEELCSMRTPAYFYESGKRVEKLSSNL
Outline: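 400 nM HIS-FLAG-tagged LiTryR (co-purified with HIS-tagged LiTryR as heterodimer) incubated with compound (3.1–75 μM) in 50 mM Tris pH 8.0, 300 mM NaCl, 16 h, 37 °C with vigorous shaking; centrifuged, supernatant captured on α-FLAG plates, detected with HRP-α-HIS antibody and o-phenylenediamine, A490. Signal normalized to DMSO; IC50 by nonlinear regression; triplicate, three independent experiments.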

Leishmania infantum [9] = assay: Antileishmanial activity against Leishmania infantum MCAN/ES/89/IPZ229/1/89 axenic amastigotes assessed as reduction in parasite viability treated for 24 hrs by PI staining based flow cytometry; format: functional, organism-based; details: MCAN/ES/89/IPZ229/1/89, 24 h
Outline: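 Axenic amastigotes were seeded from log-phase cultures at 10^5 parasites/mL in M199-based medium at pH 5.4. They were derived from promastigotes by 3 days at 37 °C. Compounds at 2.3–75 µM for 24 h at 37 °C. Viability read by propidium iodide flow cytometry. EC50 ± SE from three independent experiments, each in triplicate.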

Leishmania infantum [10] = assay: Antileishmanial activity against GFP-expressing Leishmania infantum intracellular amastigotes infected in human THP-1 derived macrophage cells assessed as reduction in parasite viability measured for 72 hrs by resazurin/alamar blue fluorometric assay; format: functional, organism-based
Outline: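 Human THP-1-derived macrophages infected with GFP-expressing L. infantum amastigotes; compounds at 2.3–75 µM, infected cells monitored for 72 h. EC50 ± SE from three independent experiments.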

[11] = Thermodynamic aqueous solubility of compound at 25 degreeC measured after 24 hrs by HPLC analysis; format: physicochemical; details: buffer, read-out: Therm_solubility
Outline: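 Excess compound was suspended in water (pH 5.5), sonicated 10 min, equilibrated overnight at room temperature, and centrifuged. Supernatant was diluted and quantified by HPLC (UV 254 nm) against a five-point standard curve (10–500 µM).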

Trypanothione reductase [12] = molecular target: T1, Trypanothione reductase; assay: Inhibition of HIS-tagged recombinant Leishmania infantum TryR oxidoreductase activity expressed in Escherichia coli in the presence of NADPH by spectrophotometry based DTNB-coupled assay
Outline: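 HIS-tagged LiTryR was used in a DTNB-coupled assay at 26 °C. Buffer: 40 mM HEPES pH 7.5, 1 mM EDTA, 30 µM NADP+, 25 µM DTNB, 150 µM NADPH, 1.75% DMSO. Standard runs used 1 µM TS2 and 7 nM enzyme; cross-species runs used 50 µM TS2 and 0.5 nM enzyme. Started with NADPH + TS2; TNB read at 412 nm. Compounds were screened at 75 µM first. Three independent experiments.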

Structure (SMILES)	CC50 at 24 h [1] [µM]	IC50 (Trypanothione reductase [2]) [µM]	IC50 (Trypanothione reductase [3]) [µM]	IC50 (Trypanothione reductase [4]) [µM]	CC50 at 72 h [5] [µM]	selectivity ratio [6]	selectivity ratio [7]	IC50 (Trypanothione reductase [8]) [µM]	EC50 (Leishmania infantum [9]) [µM]	EC50 (Leishmania infantum [10]) [µM]	solubility thermodynamic at 24 h [11] [µg/mL]	IC50 (Trypanothione reductase [12]) [µM]
C[n+]1nn(-c2ccc(-c3nc(CCc4ccc5ccccc5c4)cs3)c(OCCN3CCNC3=O)c2)cc1CCCCN.O=C(O)C(F)(F)F.O=S(=O)([O-])C(F)(F)F	> 75	4.2	5.1	9.2	> 75	> 2.8	> 5.8	> 75	12.9	27	23500	
C[n+]1nn(-c2ccc(-c3nc(CCC4Cc5ccccc5O4)cs3)c(OCCN3CCNC3=O)c2)cc1CCCCN (stereo not given)	> 75						< 1	> 75	> 75			5.4
CC[n+]1nn(-c2ccc(-c3nc(CCc4ccc(-c5ccccc5)cc4)cs3)c(OCCN3CCNC3=O)c2)cc1CCCCN	> 75				63.8	6.4	> 5.6	56.9	14	10		
NCCCCc1cn(-c2ccc(-c3nc(CCc4cccc5ccccc45)cs3)c(OCCN3CCNC3=O)c2)nn1.O=C(O)C(F)(F)F					> 29	< 1				> 75	2100	
C[n+]1nn(-c2ccc(-c3nc(-c4ccccc4)c(-c4ccccc4)s3)c(OCCN3CCNC3=O)c2)cc1CCCCN	> 75				> 75		> 5.8		12.9	73.8		3.9
COc1cc(-n2cc(CCCCN)[n+](C)n2)ccc1-c1nc(CCc2ccc(-c3ccccc3)cc2)cs1	35.9						4.7	> 75	7.6			5.5
C[n+]1nn(-c2ccc(-c3nc(CCc4ccccc4)cs3)c(OCCC3CCNCC3)c2)cc1CCCCN	> 75						< 1		> 75			2.2
C[n+]1nn(-c2ccc(-c3nc(CCc4ccc(Oc5ccccc5)cc4)c(-c4ccccc4)s3)c(OCCN3CCNC3=O)c2)cc1CCCCN	35.2						4	> 75	8.9			7.8
C[n+]1nn(-c2ccc(-c3nc(CCc4ccc(-c5ccccc5)cc4)cs3)c(OCCN3CCNC3=O)c2)cc1CCCN.O=C(O)C(F)(F)F.O=S(=O)([O-])C(F)(F)F	> 75				> 75	> 10.3	> 15.6	45.4	4.8	7.3	21600	
NCCCCc1cn(-c2ccc(-c3nc(CCc4ccc(-c5ccccc5)cc4)cs3)c(OCCN3CCNC3=O)c2)nn1.O=C(O)C(F)(F)F					40.5	< 1				52.1	200	
C[n+]1nn(-c2ccc(-c3nc(-c4ccccc4)cs3)c(OCCN3CCNC3=O)c2)cc1CCCCN	> 75						> 1.2		62.4			20.3
NCCCc1cn(-c2ccc(-c3nc(CCc4ccc(-c5ccccc5)cc4)cs3)c(OCCN3CCNC3=O)c2)nn1.O=C(O)C(F)(F)F					37.3	< 1				> 75	2800	
C[n+]1nn(-c2ccc(-c3nc(-c4ccc(Oc5ccccc5)cc4)c(-c4ccccc4)s3)c(OCCN3CCNC3=O)c2)cc1CCCCN	> 75				42.6	2.8	> 6.1	> 75	12.2	15		4.2
C[n+]1nn(-c2ccc(-c3nc(CCc4ccc(-c5ccccc5)cc4)c(-c4ccccc4)s3)c(OCCN3CCNC3=O)c2)cc1CCCCN	46.5				54.5	2.2	7.8	> 75	6	24.2		6.8
CCCCCCCCCCCCCCCCOP(=O)([O-])OCC[N+](C)(C)C [MILTEFOSINE]					> 75	> 125				0.6		
COc1cc(-n2cc(CCCCN)[n+](C)n2)ccc1-c1nc(CCc2ccccc2)cs1	> 75						> 3.8	> 75	20			18.3
NCCCCc1cn(-c2ccc(-c3nc(-c4ccccc4)c(-c4ccccc4)s3)c(OCCN3CCNC3=O)c2)nn1					> 75	> 3.1				24.2		
NCCCCc1cn(-c2ccc(-c3nc(CCc4ccccc4)cs3)c(OCCN3CCNC3=O)c2)nn1.O=C(O)C(F)(F)F					27.8	< 1				29.4	6400	
C[n+]1nn(-c2ccc(-c3nc(CCc4ccccc4)cs3)c(OCCN3CCNC3=O)c2)cc1CCCN	> 75						< 1		> 75			42
C[n+]1nn(-c2ccc(-c3nc(CCc4ccccc4)cs3)c(OCC3CCNCC3)c2)cc1CCCCN	> 75						> 2.6	> 75	28.4			2.1
C[n+]1nn(-c2ccc(-c3nc(-c4ccc(-c5ccccc5)cc4)c(-c4ccccc4)s3)c(OCCN3CCNC3=O)c2)cc1CCCCN	> 75				34.5	2.4	> 12.3	> 75	6.4	14.1		4
